Measurements published in ChEMBL document CHEMBL1124649, “Platelet activating factor antagonists: synthesis and structure-activity studies of novel PAF analogues modified in the phosphorylcholine moiety” (J Med Chem, 1989).

What was measured:
Format in all cases: functional
Rattus norvegicus [1] = assay: Compound was evaluated for the percent inhibition of the platelet activating factor (PAF) hypotension, after 5 min of intravenous injection of 0.1 mg/kg in rat
Rattus norvegicus [2] = assay: Compound was evaluated for the percent inhibition of the platelet activating factor (PAF) hypotension, after 120 min of intravenous injection of 0.1 mg/kg in rat; details: 2 h
Rattus norvegicus [3] = assay: Compound was evaluated for the percent inhibition of the platelet activating factor (PAF) hypotension, after 60 min of intravenous injection of 0.1 mg/kg in rat; details: 1 h
Rattus norvegicus [4] = assay: Compound was evaluated for the percent inhibition of the platelet activating factor (PAF) hypotension, after 5 min of intravenous injection of 1 mg/kg in rat
Rattus norvegicus [5] = assay: Compound was evaluated for the percent inhibition of the platelet activating factor (PAF) hypotension, after 60 min of intravenous injection of 1 mg/kg in rat; details: 1 h
Rattus norvegicus [6] = assay: Compound was evaluated for the percent inhibition of the platelet activating factor (PAF) hypotension, after 120 min of intravenous injection of 1 mg/kg in rat; details: 2 h
Mus musculus [7] = assay: Time course of protecting effect on PAF-induced death in mice, at the dose of 1 mg/kg after 8 hr
Outline: (§1)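 Conscious male ICR-Jcl mice, 5-7 weeks old. Drug dissolved in saline (0.1 mL/10 g) given into the tail vein 8 or 24 h before PAF (50 μg/kg, iv); saline-only controls. Death defined as cessation of respiration. Survival rate recorded 60 min after PAF. 16 mice per compound, 142 controls; χ2 test versus control.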

Mus musculus [8] = assay: Time course of protecting effect on PAF-induced death in mice, at the dose of 1 mg/kg after 24 hr; outline: as §1

Structure (SMILES)	inhibition in vivo at 0.1 mg/kg (Rattus norvegicus [1])	inhibition in vivo at 0.1 mg/kg (Rattus norvegicus [2])	inhibition in vivo at 0.1 mg/kg (Rattus norvegicus [3])	inhibition in vivo at 1 mg/kg (Rattus norvegicus [4])	inhibition in vivo at 1 mg/kg (Rattus norvegicus [5])	inhibition in vivo at 1 mg/kg (Rattus norvegicus [6])	survival at 1 mg/kg (Mus musculus [7])	survival at 1 mg/kg (Mus musculus [8])
CCCCCCCCCCCCCCCCCCNC(=O)OCC(COC(=O)N(Cc1scc[n+]1CC)C(C)=O)OC (stereo not given)	100%	0%	3%	–	–	–	–	–
CCCCCCCCCCCCCCCCCCNC(=O)OCC(COC(=O)N(Cc1scc[n+]1C)C(C)=O)OC (stereo not given)	43%	0%	6%	100%	100%	30%	–	–
CCCCCCCCCCCCCCCCCCNC(=O)OCC(COC(=O)N(Cc1csc[n+]1CC)C(C)=O)OC (stereo not given)	100%	14%	40%	–	–	–	75%	25%
CCCCCCCCCCCCCCCCCCNC(=O)OCC(COC(=O)N(Cc1cccc[n+]1CCCC)C(C)=O)OC (stereo not given)	–	–	–	100%	0%	–	–	–
CCCCCCCCCCCCCCCCCCNC(=O)OCC(COC(=O)N(Cc1cccc[n+]1CC)C(C)=O)OC (stereo not given) [CV-6209]	100%	34%	55%	–	–	–	100%	69%
CCCCCCCCCCCCCCCCCCNC(=O)OCC(COC(=O)N(Cc1csc[n+]1C)C(C)=O)OC (stereo not given)	–	–	–	92%	29%	4%	–	–
CCCCCCCCCCCCCCCCCCNC(=O)OCC(COC(=O)N(Cc1cccc[n+]1C)C(C)=O)OC (stereo not given)	–	–	–	82%	39%	33%	–	–
CCCCCCCCCCCCCCCCCCNC(=O)OCC(COC(=O)N(Cc1cccc[n+]1CCC)C(C)=O)OC (stereo not given)	45%	–	0%	–	–	–	–	–
CCCCCCCCCCCCCCCCCCNC(=O)OC[C@H](COC(=O)N(Cc1cccc[n+]1CC)C(C)=O)OC	100%	20%	36%	–	–	–	–	–
CCCCCCCCCCCCCCCCCCNC(=O)OC[C@@H](COC(=O)N(Cc1cccc[n+]1CC)C(C)=O)OC	100%	17%	54%	–	–	–	–	–
